Active and inactive are the calls of the source. The rule behind the calls is not given here.
Assays:
[1] = species: Mesocricetus auratus; assay: Serum cholesterol level change relative to the control value (366(24)) in hamsters at a dose of 0.2% of diet for 1 week
[2] = tested on: CHO; assay: Capability of derepressing the transcription of SV40 promoter in CHO cells by luciferase assay; NA= Not active within the test range 0-20 ug/mL; assay type: functional, cell-based; details: Cricetulus griseus
Method in brief: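 Counter-screen in CHO clone SV40/LN9, with luciferase driven by the SV40 promoter. Confluent monolayers were given compound at 0.30-20 μg/mL for 24 h in serum-free albumin assay medium, triplicate wells. Lysates were read for luciferase peak luminescence, normalized to lysate protein.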

[3] = target: Low-density lipoprotein receptor (Homo sapiens) (UniProt P01130); assay: (§1) Capability of derepressing the transcription of Low density lipoprotein receptor promoter in the presence of 25-hydroxycholesterol in CHO cells measured as maximum activity at 20 ug/mL; assay type: cell-based
Chain of Low-density lipoprotein receptor (Homo sapiens) (P01130 whole entry, the tested form may be a part): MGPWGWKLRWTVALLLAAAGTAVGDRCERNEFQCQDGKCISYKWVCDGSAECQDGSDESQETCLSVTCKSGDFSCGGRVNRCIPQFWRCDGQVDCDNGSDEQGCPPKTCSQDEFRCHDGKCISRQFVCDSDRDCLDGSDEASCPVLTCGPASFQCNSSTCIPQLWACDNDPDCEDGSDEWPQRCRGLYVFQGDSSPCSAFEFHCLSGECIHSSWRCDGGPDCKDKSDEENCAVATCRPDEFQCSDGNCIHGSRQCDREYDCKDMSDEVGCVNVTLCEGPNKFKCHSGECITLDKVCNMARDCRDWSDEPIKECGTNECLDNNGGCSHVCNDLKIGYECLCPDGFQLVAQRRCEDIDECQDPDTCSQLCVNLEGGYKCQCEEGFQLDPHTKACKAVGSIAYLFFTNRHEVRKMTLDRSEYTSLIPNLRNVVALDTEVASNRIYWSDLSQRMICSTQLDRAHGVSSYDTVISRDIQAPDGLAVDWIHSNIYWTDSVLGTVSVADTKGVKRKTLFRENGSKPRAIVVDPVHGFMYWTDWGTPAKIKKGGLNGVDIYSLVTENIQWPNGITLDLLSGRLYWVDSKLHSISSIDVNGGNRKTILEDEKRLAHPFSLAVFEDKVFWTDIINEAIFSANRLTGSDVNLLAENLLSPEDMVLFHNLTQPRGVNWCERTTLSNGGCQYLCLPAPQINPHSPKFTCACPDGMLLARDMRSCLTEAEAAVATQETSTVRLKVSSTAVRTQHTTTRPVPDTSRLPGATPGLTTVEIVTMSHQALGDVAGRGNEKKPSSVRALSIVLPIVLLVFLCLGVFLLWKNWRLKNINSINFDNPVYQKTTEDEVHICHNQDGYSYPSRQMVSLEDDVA
Method in brief: (§2)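 Stably transfected CHO clone S27/B30 (LDL receptor promoter fused to firefly luciferase), grown to confluence (2-3 days, 37 °C, 5% CO2). Then 24 h in serum-free assay medium (DMEM/Ham's F-12 3:1, 0.5% bovine albumin) with 25-hydroxycholesterol 0.5 μg/mL plus compound at 0.30-20 μg/mL from ethanol stock, triplicate wells. Lysate luciferase peak light per μg protein (Coomassie). EC30 = concentration giving 30% rise over control. MA = % specific induction at 20 μg/mL.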

[4] = target: Low-density lipoprotein receptor (Homo sapiens) (UniProt P01130); assay: Capability of derepressing the transcription of human Low density lipoprotein receptor promoter in the presence of 25-hydroxycholesterol in CHO cells by luciferase assay; assay type: cell-based
Method in brief: as §2

[5] = tested on: Cricetinae gen. sp.; assay: Total serum cholesterol level with relative to the control value (366(24)) in hamsters at a dose of 0.2% of diet for 1 week; assay type: functional, Cricetulus griseus
[6] = species: Mesocricetus auratus; assay: Serum cholesterol level change relative to the control value (425(58)) in hamsters at a dose of 0.2% of diet for 1 week
[7] = tested on: Cricetinae gen. sp.; assay: Total serum cholesterol level with relative to the control value (425(58)) in hamsters at a dose of 0.2% of diet for 1 week; assay type: functional, Cricetulus griseus
[8] = tested on: Cricetinae gen. sp.; assay: Total serum cholesterol level with relative to the control value (306(27) in hamsters at a dose of 0.2% of diet for 1 week; assay type: functional, Cricetulus griseus
[9] = tested on: CHO; assay: In vitro [1-14C]-acetate]-cholesterol biosynthesis inhibition assay (14CACBI) in CHO cells; neg = Negative :no effect on biosynthesis of cholesterol; assay type: functional, cell-based; details: Cricetulus griseus
Method in brief: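 Confluent CHO cells in replicate 100 mm dishes were held 20 h in assay medium without 25-hydroxycholesterol, with ethanol vehicle (0.5% v/v) or compound at 20 μg/mL. [1-14C]acetate was then added (final 1 μCi/mL) for 4 h more. Cells were scraped and sonicated, lipids separated, and the cholesterol band scraped and counted by scintillation.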

[10] = species: Mesocricetus auratus; assay: Serum cholesterol level change relative to the control value (306(27)) in hamsters at a dose of 0.2% of diet for 1 week
[11] = species: Mesocricetus auratus; assay: Serum cholesterol level change relative to the control value (333(23)) in hamsters at a dose of 0.2% of diet for 1 week
[12] = tested on: Cricetinae gen. sp.; assay: Total serum cholesterol level with relative to the control value (333(23)) in hamsters at a dose of 0.2% of diet for 1 week; assay type: functional, Cricetulus griseus
[13] = tested on: Cricetinae gen. sp.; assay: Total serum cholesterol level with relative to the control value (313(24)) in hamsters at a dose of 0.2% of diet for 1 week; assay type: functional, Cricetulus griseus
[14] = species: Mesocricetus auratus; assay: Serum cholesterol level changes with relative to the control value (313(24)) in hamsters at a dose of 0.2% of diet for 1 week
[15] = target: Low-density lipoprotein receptor (Homo sapiens) (UniProt P01130); assay: Capability of derepressing the transcription of human Low density lipoprotein receptor promoter in the presence of 25-hydroxycholesterol in CHO cells by luciferase assay; NA= Not active within the test range 0-20 ug/mL; assay type: cell-based
Method in brief: as §2

[16] = species: Mesocricetus auratus; assay: Serum cholesterol level change relative to the control value (313(24)) in hamsters at a dose of 0.2% of diet for 1 week
[17] = target: Low-density lipoprotein receptor (Homo sapiens) (UniProt P01130); assay: Luciferase activity (LDLR/Luc) expressed as light units/microg assayed in LMB the percentage specific light induction of agent over the control at concentration of 20 ug/mL was determined in vitro.
Method in brief: as §2

[18] = target: Low-density lipoprotein receptor (Homo sapiens) (UniProt P01130); assay: as §1; assay type: functional, cell-based
Method in brief: as §2

[19] = tested on: Cricetinae gen. sp.; assay: Total serum cholesterol level with relative to the control value (274(23)) in hamsters at a dose of 0.2% of diet for 1 week; assay type: functional, Cricetulus griseus
[20] = tested on: Cricetinae gen. sp.; assay: Serum cholesterol level change relative to the control value (274(23)) in hamsters at a dose of 0.2% of diet for 1 week; assay type: functional, Cricetulus griseus

CC(C)CCC[C@@H](C)[C@H]1CC[C@H]2[C@@H]3CCC4[C@H](Cc5ccc(F)cc5)[C@H](O)CC[C@]4(C)[C@H]3CC[C@]12C (stereo not given in full)
Relative change [1]: -50%
Activity [2]: inactive
MA [3]: 80%
EC30 [4]: 17 µM
Total cholesterol [5]: 181 mg/dL

C=C(Cl)C[C@H]1C2CC[C@H]3[C@@H]4CC[C@H]([C@H](C)CC[C@@H](CC)C(C)C)[C@@]4(C)CC[C@@H]3[C@@]2(C)CC[C@H]1O (stereo not given in full)
Activity [2]: inactive
MA [3]: 120%
Relative change [6]: -43%
EC30 [4]: 4.2 µM
Total cholesterol [7]: 241 mg/dL

CC(C)CCC[C@@H](C)[C@H]1CC[C@H]2[C@@H]3CC[C@H]4[C@H](Cc5ccccc5)C(=O)CC[C@]4(C)[C@H]3CC[C@]12C
Relative change [1]: -15%
Total cholesterol [5]: 312 mg/dL

C=CC[C@H]1C2=CCC3C(CC[C@@]4(C)C3CC[C@@H]4[C@H](C)CCCC(C)C)[C@@]2(C)CC[C@H]1O (stereo not given in full)
Total cholesterol [8]: 163 mg/dL
Activity [2]: inactive
MA [3]: 96%
EC30 [4]: 3.5 µM
Activity [9]: Negative
Relative change [10]: -47%

C=CC[C@H]1C2CC[C@H]3[C@@H]4CC[C@H]([C@H](C)CC[C@@H](CC)C(C)C)[C@@]4(C)CC[C@@H]3[C@@]2(C)CC[C@H]1O (stereo not given in full)
Activity [2]: inactive
MA [3]: 95%
Relative change [11]: -35%
Total cholesterol [12]: 217 mg/dL
EC30 [4]: 8.2 µM

C/C=C/C[C@H]1C2CC[C@H]3[C@@H]4CC[C@H]([C@H](C)CCCC(C)C)[C@@]4(C)CC[C@@H]3[C@@]2(C)CC[C@@H]1O (stereo not given in full)
Total cholesterol [13]: 245 mg/dL
Relative change [14]: -22%
EC30 [15]: inactive

C=CC[C@@H]1C(=O)CC[C@]2(C)[C@H]3CC[C@]4(C)[C@@H]([C@H](C)CCCC(C)C)CC[C@H]4[C@@H]3CC[C@@H]12
Relative change [1]: -27%
EC30 [15]: inactive
Total cholesterol [5]: 267 mg/dL

CC(C)CCC[C@@H](C)[C@H]1CC[C@H]2[C@@H]3CCC4[C@H](C/C=C\Cl)[C@H](O)CC[C@]4(C)[C@H]3CC[C@]12C (stereo not given in full)
Relative change [6]: -26%
Total cholesterol [7]: 316 mg/dL
EC30 [15]: inactive

C=CC[C@@H]1C[C@@]2(C)C(CC[C@H]3[C@@H]4CC[C@H]([C@H](C)CCCC(C)C)[C@@]4(C)CC[C@@H]32)C[C@@H]1O (stereo not given in full)
Activity [2]: inactive
Relative change [16]: -33%
MA [3]: 60%
Total cholesterol [13]: 209 mg/dL
EC30 [4]: 41 µM
Activity [9]: Negative

C=C(C)C[C@H]1C2CC[C@H]3[C@@H]4CC[C@H]([C@H](C)CC[C@@H](CC)C(C)C)[C@@]4(C)CC[C@@H]3[C@@]2(C)CC[C@H]1O (stereo not given in full)
Activity [2]: inactive
MA [3]: 165%
Relative change [11]: -41%
Total cholesterol [12]: 196 mg/dL
EC30 [4]: 3.1 µM

C/C=C/C[C@H]1C2CC[C@H]3[C@@H]4CC[C@H]([C@H](C)CCCC(C)C)[C@@]4(C)CC[C@@H]3[C@@]2(C)CC[C@H]1O (stereo not given in full)
Activity [2]: inactive
MA [17]: 86%
Total cholesterol [13]: 210 mg/dL
EC30 [4]: 11 µM
Relative change [14]: -33%
Activity [9]: Negative

C=CC[C@H]1C2CC[C@H]3[C@@H]4CC[C@H]([C@H](C)CCCC(C)C)[C@@]4(C)CC[C@@H]3[C@@]2(C)CC[C@@H]1O (stereo not given in full)
Total cholesterol [13]: 198 mg/dL
Relative change [14]: -37%
EC30 [15]: inactive

Cc1ccc(C[C@H]2C3CC[C@H]4[C@@H]5CC[C@H]([C@H](C)CCCC(C)C)[C@@]5(C)CC[C@@H]4[C@@]3(C)CC[C@H]2O)cc1 (stereo not given in full)
Activity [2]: inactive
Relative change [6]: -33%
EC30 [4]: 35 µM
Total cholesterol [7]: 283 mg/dL
MA [18]: 45%

CC(C)CCC[C@@H](C)[C@H]1CC[C@H]2[C@@H]3CCC4[C@H](Cc5ccc(Br)cc5)[C@H](O)CC[C@]4(C)[C@H]3CC[C@]12C (stereo not given in full)
Total cholesterol [19]: 160 mg/dL
Activity [2]: inactive
MA [3]: 57%
EC30 [4]: 6 µM
Relative change [20]: -42%

CC(C)CCC[C@@H](C)[C@H]1CC[C@H]2[C@@H]3CCC4[C@H](Cc5ccccc5)[C@H](O)CC[C@]4(C)[C@H]3CC[C@]12C (stereo not given in full)
Activity [2]: inactive
Relative change [16]: -35%
MA [3]: 44%
Total cholesterol [13]: 202 mg/dL
EC30 [4]: 32 µM
Activity [9]: Negative

CCC[C@H]1C2CC[C@H]3[C@@H]4CC[C@H]([C@H](C)CCCC(C)C)[C@@]4(C)CC[C@@H]3[C@@]2(C)CC[C@H]1O (stereo not given in full)
Total cholesterol [8]: 222 mg/dL
Activity [2]: inactive
MA [3]: 48%
EC30 [4]: 38 µM
Activity [9]: Negative
Relative change [10]: -27%

CC(C)CCC[C@@H](C)[C@H]1CC[C@H]2[C@@H]3CCC4[C@H](C/C=C/Cl)[C@H](O)CC[C@]4(C)[C@H]3CC[C@]12C (stereo not given in full)
Activity [2]: inactive
MA [3]: 169%
Relative change [11]: -44%
Total cholesterol [12]: 185 mg/dL
EC30 [4]: 2 µM
Activity [9]: Negative

From ChEMBL document CHEMBL1128436, “Synthesis and biological evaluation of a new series of sterols as potential hypocholesterolemic agents” (1995)
